Measured values from different studies.
Each line is one published result; the experiments were not run side by side.
Target: Serine/threonine-protein kinase D1 (PRKD1, Homo sapiens, UniProt Q15139)
Sequence (Q15139 1-912, as in one of the studies): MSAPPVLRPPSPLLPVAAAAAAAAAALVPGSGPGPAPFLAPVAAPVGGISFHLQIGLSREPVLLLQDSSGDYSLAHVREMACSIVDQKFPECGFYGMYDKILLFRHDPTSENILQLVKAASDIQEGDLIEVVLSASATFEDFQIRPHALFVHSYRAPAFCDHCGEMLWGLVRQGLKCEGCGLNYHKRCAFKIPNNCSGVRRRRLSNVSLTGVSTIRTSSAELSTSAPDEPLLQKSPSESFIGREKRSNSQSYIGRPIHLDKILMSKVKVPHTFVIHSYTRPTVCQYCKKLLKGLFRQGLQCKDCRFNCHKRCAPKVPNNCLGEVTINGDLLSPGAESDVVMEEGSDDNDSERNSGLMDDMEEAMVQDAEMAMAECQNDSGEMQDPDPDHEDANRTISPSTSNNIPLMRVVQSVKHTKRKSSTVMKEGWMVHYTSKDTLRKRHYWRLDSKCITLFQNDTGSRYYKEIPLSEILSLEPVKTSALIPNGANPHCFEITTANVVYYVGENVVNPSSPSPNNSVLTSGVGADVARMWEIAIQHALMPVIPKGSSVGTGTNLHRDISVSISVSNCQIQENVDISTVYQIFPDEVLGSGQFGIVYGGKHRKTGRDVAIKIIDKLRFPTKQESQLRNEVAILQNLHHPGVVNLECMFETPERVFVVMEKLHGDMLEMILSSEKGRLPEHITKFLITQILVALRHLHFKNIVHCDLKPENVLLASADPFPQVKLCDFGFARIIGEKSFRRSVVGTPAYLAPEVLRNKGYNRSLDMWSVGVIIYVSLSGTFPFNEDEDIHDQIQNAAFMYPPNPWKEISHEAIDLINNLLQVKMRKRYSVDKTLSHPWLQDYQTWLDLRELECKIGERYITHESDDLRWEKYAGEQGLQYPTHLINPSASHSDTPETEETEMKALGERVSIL

CCN(CC)c1ccc(C2=NNC(=O)CC2C)cc1[N+](=O)[O-] (stereo not shown)  remaining activity (enzyme activity; inhibitor; 10 µM): 14%
COc1cc2ncnc(Nc3ccc(Oc4ccccc4)c(C)c3C)c2cc1OC  inhibition (enzyme activity; inhibitor; 1 µM): -3%
COc1cccc2c(NCc3ccccc3)nc(-n3c(N)nc4ccccc43)nc12  inhibition (target engagement in cells; inhibitor; chemoproteomics; 20 mM): -20.7%
CCCOc1ccc(OC)c(F)c1C(=O)c1ccc(C(=O)N[C@@H]2CNC[C@H]2NC(=O)c2ccc3[nH]ncc3c2)cc1  remaining activity (enzyme activity; inhibitor; 10 µM): 53%
FC(F)c1nc2ccccc2n1-c1nc(N2CCOCC2)nc(N2CCOCC2)n1  remaining activity (enzyme activity; inhibitor; 10 µM): 96%
Cc1ncc([N+](=O)[O-])n1C(=NO)c1ccccc1C(F)(F)F  inhibition (enzyme activity; inhibitor; 10 µM): 7.69%
O=C(Nc1cnn(-c2csc(C(=O)NC3COC3)c2)c1)Nc1c(F)cccc1Cl  remaining activity (enzyme activity; inhibitor; 5 µM): 90.7%
CCCCNc1ncc2c(-c3ccc(F)cc3)nn(C[C@H]3CC[C@H](N)CC3)c2n1  inhibition (target engagement in cells; inhibitor; chemoproteomics; 20 mM): 25%
O=C(NC[C@@H]1[C@H]2CN(C(=O)OCc3cc(C(F)(F)F)cc(C(F)(F)F)c3)C[C@@H]12)c1ccc2[nH]nnc2c1  remaining binding (cell-free assay; competition with immobilised ligand; 1 µM): 100%
Cc1ccc(C(=O)Nc2ccc(CN3CCN(C)CC3)c(C(F)(F)F)c2)cc1C#Cc1cnc2cccnn12  remaining activity (enzyme activity; inhibitor; 23.5 nM): 91%
Nc1nc(NC2CCCCC2)sc1C(=O)c1ccccc1  remaining activity (enzyme activity; inhibitor; 10 µM): 35%
O=C1Nc2ccc(Cl)cc2C1=Cc1cc(Cl)c(O)c(Cl)c1  remaining signal (cell-free assay; 0.5 µM): 91.5%
COc1cc(Nc2cnc(C#N)c(O[C@H](C)CN(C)C)n2)ncc1-c1cnn(C)c1  remaining activity (enzyme activity; inhibitor; radiometric; 1 µM): 106%
CC(C)c1ccc(NC(=O)c2cccs2)c(-c2nc3ccccc3[nH]c2=O)c1  activity vs control (enzyme activity; inhibitor; 1 µM): 97%
CC(C)(O)c1cncc(-c2nc3ccc(F)cc3n2C2CC2)c1  remaining binding (cell-free assay; competition with immobilised ligand; 1 µM): 100%
Cc1cnc(NC2CCOCC2)nc1-n1cnc(C(=O)NC(CN)c2cc(F)cc(Cl)c2)c1 (stereo not shown)  remaining activity (enzyme activity; inhibitor; radiometric; 1 µM): 0%
Cn1cncc1C1=CN(c2ncnc3[nH]cnc23)CCS1  inhibition (enzyme activity; inhibitor; radiometric; 50 nM): 21.3%
Cc1ccc(NC(=O)c2ccc(C)c(C(F)(F)F)c2)cc1C#Cc1nn(C2CCC(O)CC2)c2ncnc(N)c12 (stereo not shown)  remaining signal (cell-free assay; 10 µM): 91%
Cn1cnc(Br)c1C1=CN(c2ncnc3[nH]cnc23)CCS1  inhibition (enzyme activity; inhibitor; radiometric; 50 nM): 21.4%
O=C(Nc1cnn(-c2csc(C(=O)NC3COC3)c2)c1)Nc1ccccc1Cl  remaining activity (enzyme activity; inhibitor; 5 µM): 114%
O=C(N[C@H]1CCCCC/C=C\C2C[C@@]2(C(=O)O)NC(=O)[C@@H]2C[C@@H](Oc3ccncc3)CN2C1=O)OC1CCCC1 (stereo partly shown)  remaining binding (binding; competition with immobilised ligand; 1 µM): 96%
CC(C)(C)c1nc2c(s1)c1nc(N)ncc1c1ccc(NS(=O)(=O)c3c(F)cccc3F)c(F)c12  remaining activity (enzyme activity; inhibitor; radiometric; 1 µM): 93%
CNC(=O)c1cc(Oc2ccc(NC(=O)Nc3ccc(Cl)c(C(F)(F)F)c3)cc2)ccn1  inhibition (enzyme activity; inhibitor; 0.3 µM): 8%
C[C@@H]1CCN(C(=O)CC#N)C[C@@H]1N(C)c1ncnc2[nH]ccc12  remaining signal (cell-free assay; inhibitor; 0.5 µM): 97.3%
Cc1c(NC(=O)c2cc(C(N)=O)nc3cc(F)ccc23)c(C(F)(F)F)nn1Cc1ccc(C(C)(C)C)cc1  remaining binding (cell-free assay; competition with immobilised ligand; 1 µM): 100%
Cn1c2ccccc2c2c3c(c4c5ccccc5n(CCC#N)c4c21)CNC3=O  remaining signal (cell-free assay; 0.5 µM): 17.3%
Cc1nccc(COC(=O)N2C[C@@H]3[C@@H](CNC(=O)c4ccc5[nH]nnc5c4)[C@@H]3C2)n1  remaining binding (cell-free assay; competition with immobilised ligand; 1 µM): 100%
FC(F)(F)Oc1cccc(-c2cnc3ccc(-c4ccncc4)nn23)c1  activity vs control (enzyme activity; inhibitor; radiometric; 1 µM): 106%
O=C(Nc1ccc(Oc2ccc(F)cc2)cc1)N1CCc2ncccc2[C@H]1c1ccc(F)cc1  remaining binding (cell-free assay; competition with immobilised ligand; 1 µM): 94%
CC(C)(O)[C@H]1CC[C@H](Nc2ccc3ncc(-c4cccc(C(F)(F)F)c4)n3n2)CC1  remaining activity (enzyme activity; inhibitor; 1 µM): 99.5%
CN([C@@H]1CCc2c(CC(=O)O)c3ccccc3n2C1)S(=O)(=O)c1ccc(F)cc1  remaining binding (cell-free assay; competition with immobilised ligand; 1 µM): 100%
COc1cc(/C=C/C(=O)CC(=O)/C=C/c2ccc(O)c(OC)c2)ccc1O  activity vs control (enzyme activity; inhibitor; 1 µM): 79%
CN(C(=O)c1ccccc1)c1cc(N(C)c2ccc3c(c2)CCc2ccc(C(=O)NCCN4CCOCC4)cc2C3=O)ccc1F  remaining binding (cell-free assay; competition with immobilised ligand; 1 µM): 86%
Cc1ccc(Nc2nccc(N(C)c3ccc4c(C)n(C)nc4c3)n2)cc1S(N)(=O)=O  inhibition (enzyme activity; inhibitor; 0.3 µM): 9%
